One block for each compound: values may come before it. Activity calls are given as the source filed them. No cut-off for these calls is given here.
Legend:
HepG2 = experiment: Cytotoxicity against human HepG2 cells assessed as reduction in cell viability after 48 hrs by MTS assay; type: cell-based; details: HepG2, 48 h
Outline: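 HepG2 cells seeded at 2250 per well, grown 24 h at 37 °C, 5% CO2. Serial compound dilutions starting at 25 μM added for a further 48 h. MTS reagent added for 3 h at 37 °C; viability read as absorbance at 490 nm.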

Plasmodium falciparum [1] = experiment: Antiplasmodial activity against chloroquine-sensitive Plasmodium falciparum 3D7 infected in erythrocytes assessed as reduction in parasite growth after 72 hrs by SYBR green I staining based fluorescence assay; type: functional, organism-based; details: 3D7, Erythrocyte
Outline: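 Compound dilutions in DMSO (max 0.1% DMSO) added to P. falciparum culture at 1% parasitemia, 1% hematocrit; 72 h at 37 °C, 5% CO2. Plates frozen, thawed, lysed with buffer containing saponin, Triton X-100, EDTA and SYBR Green I; 1 h dark at room temperature; fluorescence ex 485/em 530. EC50 from non-linear dose-response curves.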

Plasmodium falciparum [2] = experiment: Antiplasmodial activity against chloroquine-resistant Plasmodium falciparum Dd2 infected in erythrocytes assessed as reduction in parasite growth after 72 hrs by SYBR green I staining based fluorescence assay; type: functional, organism-based; details: Dd2, Erythrocyte
Outline: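 Asexual P. falciparum cultures at 1% parasitemia and 1% hematocrit, given serial dilutions in DMSO (0.1% maximum), were incubated 72 h at 37 °C in 5% CO2. Plates were frozen, thawed and lysed with Tris/saponin/EDTA/Triton X-100 buffer containing SYBR Green I, then kept 1 h dark at room temperature. Fluorescence was read at 485 excitation/530 emission. EC50 came from non-linear dose-response curves.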

Hemozoin [3] = experiment: Inhibition of beta-hematin formation at 12.5 to 200 uM after 16 hrs by inverted microscopic analysis; details: dose 12.5-200 µM
[4] = Stability in mouse liver microsomes assessed as parent compound remaining at 1 uM after 15 mins in presence of NADPH regenerating system by LC/MS analysis; type: ADME, Microsome; details: read-out: Stabilty
Outline: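 Compound at 1 μM final (from 25 μM DMSO stock) with 0.5 mg/mL mouse liver microsomes, NADPH-regenerating system (1.3 mM NADP, 3.3 mM glucose 6-phosphate, 3.3 mM MgCl2, 0.4 U/mL G6PDH) in 0.1 M potassium phosphate pH 7.4, 37 °C with shaking. Aliquots quenched in cold acetonitrile, centrifuged, quantified by LC/MS as percent parent remaining relative to T = 0; CLint and t1/2 reported.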

Plasmodium falciparum [5] = experiment: Parasiticidal activity against chloroquine-resistant Plasmodium falciparum Dd2 infected in erythrocytes assessed as reduction in parasitemia at 50 nM incubated for 24 to 48 hrs followed by compound washout and then incubated for 96 hrs by Giemsa staining based microscopic analysis; type: functional, organism-based; details: time 24-48 hrs
Plasmodium falciparum [6] = experiment: Parasiticidal activity against chloroquine-resistant Plasmodium falciparum Dd2 infected in erythrocytes assessed as reduction in parasitemia at 6.6 nM incubated for 6 to 12 hrs followed by compound washout and then incubated for 96 hrs by Giemsa staining based microscopic analysis; type: functional, organism-based; details: time 6-12 hrs
Plasmodium falciparum [7] = experiment: Antimalarial activity against Plasmodium falciparum RKL9 gametocytes incubated for 48 hrs by Giemsa staining based assay; type: functional, organism-based; details: RKL9, 48 h
Plasmodium falciparum [8] = experiment: Antiplasmodial activity against synchronized chloroquine-resistant Plasmodium falciparum Dd2 assessed as morphological changes at 5 times of EC50 treated with compound at 6 hrs post invasion and measured after 12 hrs by Giemsa staining-based microscopic analysis; type: functional, organism-based
Outline: (§1)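 Samples taken at 12 h intervals were made into Giemsa-stained thin smears and scored by microscopy for intraerythrocytic stage and development, against untreated control cultures.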

Plasmodium falciparum [9] = experiment: Antiplasmodial activity against synchronized chloroquine-resistant Plasmodium falciparum Dd2 assessed as reduction in DNA content at 5 times of EC50 treated with compound at 6 to 30 hrs post invasion measured after 12 hrs by YOYO-1 staining-based flow cytometric analysis; type: functional, organism-based
Plasmodium falciparum [10] = experiment: Antiplasmodial activity against synchronized chloroquine-resistant Plasmodium falciparum Dd2 assessed as prevention of parasite cell cycle progression at 5 times of EC50 treated with compound at 6 to 30 hrs post invasion and measured after 12 hrs by Giemsa staining-based microscopic analysis; type: functional, organism-based; outline: as §1
Plasmodium falciparum [11] = experiment: Antiplasmodial activity against late stage (IV/V) gametocytes of Plasmodium falciparum 3D7 harboring luc7 incubated for 72 hrs by ONE-Glo luciferase assay; type: functional, organism-based; details: 3D7, 72 h
Outline: (§2)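 Gametocytes of the 3D7 luc7 line were induced by nutrient starvation and cleared of asexual parasites with heparin-treated medium. Stage II-III or IV-V gametocytes were Percoll-purified, and 50,000 per well were exposed 72 h to a 19-point gradient (0.038 nM to 10 μM). Read-out was ONE-Glo luciferase after 5 min with reagent. EC50 came from four-parameter variable-slope nonlinear regression.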

Hemozoin [12] = experiment: Inhibition of beta-hematin formation after 16 hrs by inverted microscopic analysis
Plasmodium falciparum [13] = experiment: Antiplasmodial activity against early stage (II/III) gametocytes of Plasmodium falciparum 3D7 harboring luc7 incubated for 72 hrs by ONE-Glo luciferase assay; type: functional, organism-based; details: 3D7, 72 h; outline: as §2
Plasmodium falciparum [14] = experiment: Antiplasmodial activity against synchronized chloroquine-resistant Plasmodium falciparum Dd2 assessed as effect on schizont maturation and reinvasion of merozoite at 5 times of EC50 treated with compound at 42 hrs post invasion and measured after 12 hrs by Giemsa staining-based microscopic analysis; type: functional, organism-based; outline: as §1
Plasmodium falciparum [15] = experiment: Antiplasmodial activity against synchronized chloroquine-resistant Plasmodium falciparum Dd2 assessed as appearance of large vacuoles at 5 times of EC50 treated with compound at 6 to 42 hrs post invasion and measured after 12 hrs by Giemsa staining-based microscopic analysis; type: functional, organism-based; outline: as §1
Plasmodium falciparum [16] = experiment: Parasiticidal activity against chloroquine-resistant Plasmodium falciparum Dd2 infected in erythrocytes assessed as reduction in parasitemia at 5 times of EC50 incubated for 6 to 12 hrs followed by compound washout and then incubated for 96 hrs by Giemsa staining based microscopic analysis; type: functional, organism-based; details: time 6-12 hrs
Plasmodium falciparum [17] = experiment: Antiplasmodial activity against synchronized chloroquine-resistant Plasmodium falciparum Dd2 assessed as reduction in DNA content at 5 times of EC50 treated with compound at 42 hrs post invasion measured after 12 hrs by YOYO-1 staining-based flow cytometric analysis; type: functional, organism-based

Structure (SMILES): OCCN1CCN(Cc2cn(CCCCNc3cc(/C=C/c4ccncc4)nc4ccc(Cl)cc34)nn2)CC1
- EC50 (HepG2): > 25000 nM
- EC50 (Plasmodium falciparum [1]): 640 nM
- EC50 (Plasmodium falciparum [2]): 670 nM

Structure (SMILES): CCN(CC)Cc1cn(-c2cc(/C=C/c3ccncc3)nc3ccc(Cl)cc23)nn1
- EC50 (Plasmodium falciparum [2]): 1320 nM

Structure (SMILES): CN1CCN(Cc2cn(CCNc3cc(/C=C/c4ccncc4)nc4ccc(Cl)cc34)nn2)CC1
- EC50 (Plasmodium falciparum [2]): > 10000 nM

Structure (SMILES): Clc1ccc2nc(/C=C/c3ccncc3)cc(NCCn3cc(CN4CCCCC4)nn3)c2c1
- EC50 (HepG2): 13500 nM
- EC50 (Plasmodium falciparum [1]): 470 nM
- EC50 (Plasmodium falciparum [2]): 550 nM

Structure (SMILES): CN1CCN(Cc2cn(-c3cc(/C=C/c4ccncc4)nc4ccc(Cl)cc34)nn2)CC1
- EC50 (Plasmodium falciparum [2]): > 10000 nM

- inhibition (Hemozoin [3]): Active
Structure (SMILES): CCN(CC)CCCC(C)Nc1ccnc2cc(Cl)ccc12 (stereo unspecified)

Structure (SMILES): Clc1ccc2nc(/C=C/c3ccncc3)cc(NCCn3cc(Cn4cccn4)nn3)c2c1
- EC50 (Plasmodium falciparum [2]): 1180 nM

Structure (SMILES): O=C1c2ccccc2C(=O)N1Cc1cn(-c2cc(/C=C/c3ccncc3)nc3ccc(Cl)cc23)nn1
- EC50 (Plasmodium falciparum [2]): 8790 nM

Structure (SMILES): Clc1ccc2nc(/C=C/c3ccncc3)cc(NCCCCn3cc(CN4CCOCC4)nn3)c2c1
- EC50 (HepG2): > 25000 nM
- EC50 (Plasmodium falciparum [1]): 230 nM
- EC50 (Plasmodium falciparum [2]): 170 nM
- remaining at 0.25 h, 1 µM [4]: < 50%

Structure (SMILES): Clc1ccc2nc(/C=C/c3ccncc3)cc(-n3cc(CN4CCOCC4)nn3)c2c1
- EC50 (Plasmodium falciparum [2]): > 10000 nM

Structure (SMILES): Clc1ccc2nc(/C=C/c3ccncc3)cc(NCCn3cc(CN4CCOCC4)nn3)c2c1
- EC50 (Plasmodium falciparum [2]): 1850 nM

Structure (SMILES): Clc1ccc2nc(/C=C/c3ccncc3)cc(-n3cc(CN4CCCC4)nn3)c2c1
- EC50 (Plasmodium falciparum [2]): 1650 nM

Structure (SMILES): CCN(CC)Cc1cn(CCNc2cc(/C=C/c3ccncc3)nc3ccc(Cl)cc23)nn1
- EC50 (Plasmodium falciparum [2]): 1320 nM

Structure (SMILES): O=C1c2ccccc2C(=O)N1Cc1cn(CCCCNc2cc(/C=C/c3ccncc3)nc3ccc(Cl)cc23)nn1
- EC50 (Plasmodium falciparum [2]): 1000 nM

Structure (SMILES): OCCN1CCN(Cc2cn(-c3cc(/C=C/c4ccncc4)nc4ccc(Cl)cc34)nn2)CC1
- EC50 (Plasmodium falciparum [2]): 1660 nM

Structure (SMILES): Clc1ccc2nc(/C=C/c3ccncc3)cc(NCCCCn3cc(Cn4cccn4)nn3)c2c1
- EC50 (HepG2): 21200 nM
- EC50 (Plasmodium falciparum [1]): 280 nM
- EC50 (Plasmodium falciparum [2]): 350 nM
- remaining at 0.25 h, 1 µM [4]: < 50%

Structure (SMILES): CN1CCN(Cc2cn(CCCCNc3cc(/C=C/c4ccncc4)nc4ccc(Cl)cc34)nn2)CC1
- EC50 (HepG2): 15800 nM
- EC50 (Plasmodium falciparum [1]): 160 nM
- EC50 (Plasmodium falciparum [2]): 160 nM
- remaining at 0.25 h, 1 µM [4]: < 50%

Structure (SMILES): C[C@H]1[C@@H](O)O[C@@H]2O[C@@]3(C)CC[C@H]4[C@H](C)CC[C@@H]1[C@@]24OO3
- Activity (Plasmodium falciparum [5]): Active

Structure (SMILES): O=C1S/C(=C\c2ccccc2)C(=O)N1Cc1cn(CCCCNc2cc(/C=C/c3ccncc3)nc3ccc(Cl)cc23)nn1
- EC50 (HepG2): > 25000 nM
- EC50 (Plasmodium falciparum [1]): 330 nM
- EC50 (Plasmodium falciparum [2]): 600 nM

Structure (SMILES): Clc1ccc2nc(/C=C/c3ccncc3)cc(NCCCCn3cc(CN4CCCC4)nn3)c2c1
- EC50 (HepG2): > 25000 nM
- EC50 (Plasmodium falciparum [1]): 520 nM
- EC50 (Plasmodium falciparum [2]): 690 nM

Structure (SMILES): O=C1c2ccccc2C(=O)N1Cc1cn(CCNc2cc(/C=C/c3ccncc3)nc3ccc(Cl)cc23)nn1
- EC50 (Plasmodium falciparum [2]): 1070 nM

Structure (SMILES): O=C1C(O)=C([C@H]2CC[C@H](c3ccc(Cl)cc3)CC2)C(=O)c2ccccc21
- Activity (Plasmodium falciparum [6]): Active

Structure (SMILES): O=C(Cn1cc(COc2ccc(Br)cc2)nn1)NCCNc1ccnc2cc(Cl)ccc12
- IC50 (Plasmodium falciparum [7]): 8500 nM

Structure (SMILES): O=C1S/C(=C\c2ccccc2)C(=O)N1Cc1cn(CCNc2cc(/C=C/c3ccncc3)nc3ccc(Cl)cc23)nn1
- EC50 (HepG2): 5730 nM
- EC50 (Plasmodium falciparum [1]): 440 nM
- EC50 (Plasmodium falciparum [2]): 240 nM
- remaining at 0.25 h, 1 µM [4]: < 50%

Structure (SMILES): OCCN1CCN(Cc2cn(CCNc3cc(/C=C/c4ccncc4)nc4ccc(Cl)cc34)nn2)CC1
- EC50 (Plasmodium falciparum [2]): 4270 nM

Structure (SMILES): Clc1ccc2nc(/C=C/c3ccncc3)cc(NCCCCn3cc(CN4CCCCC4)nn3)c2c1
- EC50 (HepG2): 5490 nM
- Activity (Plasmodium falciparum [8]): inactive
- Activity (Plasmodium falciparum [9]): Active
- EC50 (Plasmodium falciparum [1]): 70 nM
- Activity (Plasmodium falciparum [10]): Active
- EC50 (Plasmodium falciparum [2]): 40 nM
- EC50 (Plasmodium falciparum [11]): 890 nM
- inhibition (Hemozoin [12]): Dose-dependent effect
- EC50 (Plasmodium falciparum [13]): 950 nM
- Activity (Plasmodium falciparum [14]): inactive
- Activity (Plasmodium falciparum [15]): Active
- Activity (Plasmodium falciparum [16]): Active
- remaining at 0.25 h, 1 µM [4]: < 50%
- Activity (Plasmodium falciparum [17]): inactive

Structure (SMILES): Clc1ccc2nc(/C=C/c3ccncc3)cc(-n3cc(CN4CCCCC4)nn3)c2c1
- EC50 (Plasmodium falciparum [2]): 1240 nM

Structure (SMILES): Clc1ccc2nc(/C=C/c3ccncc3)cc(NCCn3cc(CN4CCCC4)nn3)c2c1
- EC50 (Plasmodium falciparum [2]): 2960 nM

From ChEMBL document CHEMBL4732055, “Discovery of fast-acting dual-stage antimalarial agents by profiling pyridylvinylquinoline chemical space via copper catalyzed azide-alkyne cycloadditions” (Eur J Med Chem, 2021)
